Assay [1] deals with Mus musculus. Description: Muscle relaxant effect in rotarod test at 100 mg/kg 13c and 0.3 mg/kg Diazepam. Format: functional.
For assay [2], the system named is Mus musculus. In words: Muscle relaxant effect in rotarod test at 100 mg/kg 13c and 1 mg/kg Diazepam. It counts as functional. On the technique in general: In the rotarod test animals must keep their balance on a rotating rod.
The test system of assay [3] is Mus musculus. In words: Anticonvulsant activity against PTZ induced seizures in mice at 100 mg/kg dose with 0.3 mg/kg Diazepam. Format: functional.
In assay [4] the test system is Mus musculus. Description: Antianxiolytic activity in mice as no of crosses on light/dark box at 100 mg/kg 13c and 1 mg/kg Diazepam. Format: functional.
The subject of assay [5] is Mus musculus. In words: Anticonvulsant activity against PTZ induced seizures at 100 mg/kg dose with 1 mg/kg Diazepam. It counts as functional.
Assay [6] relates to Mus musculus. Description: Antianxiolytic activity in mice as percent time in light of light/dark box at 100 mg/kg 13c and 1 mg/kg Diazepam. Format: functional.
Assay [7] deals with T1, GABA-A receptor; anion channel (Bos taurus) (UniProt P10063+P08220+P20237+P08219+P10064+P22300). Description: Percentage inhibition of [3H]Ro-151788 binding to GABA-A benzodiazepine receptor in bovine brain membrane at 10 uM. It counts as cell membranes. The gist of the method: (§1)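 Washed bovine cerebral cortex membranes, with endogenous GABA removed by Triton X-100/37 °C washes, incubated with ~0.2 nM [3H]Ro15-1788 (Kd 0.60 nM) in 50 mM Tris-citrate pH 7.4 for 90 min at 0 °C, then filtered. Nonspecific binding defined with 10 μM diazepam. Screening at 10 μM; Ki from IC50 by Cheng–Prusoff; five determinations, mean ± SEM.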

Assay [8] addresses T1, GABA-A receptor; anion channel (Bos taurus). In words: The GABA ratio (GR) = IC50 compound + 10 uM GABA, performed in five independent experiments was calculated for the compound. Format: protein-complex assay. The method in brief: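 [3H]Ro15-1788 displacement from GABA-depleted bovine cortex membranes (0.2 nM ligand, 90 min, 0 °C, Tris-citrate pH 7.4). IC50 measured without and with 10 μM GABA and the ratio taken; five independent experiments.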

Assay [9] deals with GABA-A receptor; anion channel. In words: Displacement of [3H]Ro-151788 from GABA-A benzodiazepine receptor of bovine brain membranes. Format: cell membranes, Bos taurus. The gist of the method: as §1
The test system of assay [10] is Mus musculus. In words: The antianxiety activity for the compound at a dose of 0.3 mg/kg was evaluated as number of crosses by mice in the light/dark box experiment. p<0.05. It counts as functional.
The test system of assay [11] is Mus musculus. In words: Muscle relaxant effect measured by rotarod test at 3 mg/Kg dose in mice. Format: functional.
Assay [12] concerns Mus musculus. In words: The antianxiety activity for the compound at a dose of 3 mg/kg was evaluated as number of crosses by mice in the light/dark box experiment. Format: functional.
The test system of assay [13] is Mus musculus. Description: The percentage time in light by the animals was calculated for the compound at a dose of 3 mg/kg in the light/dark box experiment. It counts as functional.
Assay [14] deals with Mus musculus. Description: The percentage time in light by the animals was calculated for the compound at a dose of 1 mg/kg in the light/dark box experiment*** indicates P<0.001. Format: functional.
In assay [15] the test system is Mus musculus. In words: Muscle relaxant effect measured by rotarod test at 1 mg/Kg dose in mice. It counts as functional.
The test system of assay [16] is Mus musculus. Description: The antianxiety activity for the compound at a dose of 1 mg/kg was evaluated as number of crosses by mice in the light/dark box experiment. Format: functional.
Assay [17] concerns Mus musculus. In words: The percentage time in light by the animals was calculated for the compound at a dose of 0.3 mg/kg in the light/dark box experiment. It counts as functional.
The subject of assay [18] is Mus musculus. Description: Muscle relaxant effect measured by rotarod test at 0.1 mg/Kg dose in mice. It counts as functional.
For assay [19], the system named is Mus musculus. Description: Muscle relaxant effect measured by rotarod test at 0.3 mg/Kg dose in mice. It counts as functional.
Assay [20] has as its system Mus musculus. Description: Muscle relaxant effect measured by rotarod test at 30 mg/kg dose 13d and 100 mg/kg Flumazenil. It counts as functional.
Assay [21] deals with Mus musculus. In words: Anticonvulsant activity against PTZ induced attacks at 30 mg/kg dose 13d and 100 mg/kg Flumazenil. Format: functional. The method in brief: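 Male Swiss-Webster mice (22–26 g) received drug in 1% CMC (10 mL/kg) 30 min before the test, or flumazenil 40 min before. Pentylenetetrazole was then given at 75 mg/kg sc, and generalized tonic-clonic seizures were scored over the following 30 min. The incidence of non-convulsing mice was analysed by χ² test.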

Here are results for ten compounds from ChEMBL document CHEMBL1132244, “Benzodiazepine receptor ligands. 4. Synthesis and pharmacological evaluation of 3-heteroaryl-8-chloropyrazolo[5,1-c][1,2,4] benzotriazine 5-oxides” (J Med Chem, 1999).

By inhibition is commonly meant the relative decrease from the control value, in per cent. In general, Ki refers to the equilibrium dissociation constant of an inhibitor or competing ligand from its target.

Turning to `CN1C(=O)CN=C(c2ccccc2)c2cc(Cl)ccc21.[O-][n+]1nc2c(-c3cccs3)cnn2c2cc(Cl)ccc21`, the No. of falls with Mus musculus [1] is listed as 0.5; with Mus musculus [2], 0.17. Further, the Atttacks is listed as 50% in the assay with Mus musculus [3] and 100% with Mus musculus [5]. The compound further returned a No. of crosses in the assay with Mus musculus [4] of 26.6. In addition, the Time in flight in the assay on Mus musculus [6] amounted to 130.9%.

In [7], `CC(C)(C)OC(=O)Nc1cnn2c1n[n+]([O-])c1ccc(Cl)cc12` showed an inhibition of 0%.

For `O=CNC(=O)c1cnn2c1n[n+]([O-])c1ccc(Cl)cc12`, in assay [8], the Ratio is 2.07. In addition, the Ki in assay [9] stood at 844 nM. In addition, the inhibition in assay [7] stood at 85.5%.

`Cc1n[nH]c(-c2cnn3c2n[n+]([O-])c2ccc(Cl)cc23)n1`: the inhibition in assay [7] was found to be 15.2%.

On to `CN1C(=O)CN=C(c2ccccc2)c2cc(Cl)ccc21` [DIAZEPAM], for which the No. of crosses is given as 22 in the assay on Mus musculus [10], 16.5 in the assay on Mus musculus [12] and 28.5 with Mus musculus [16]. The No. of falls in the assay with Mus musculus [11] came out at 1.4; in the assay with Mus musculus [15], 0.73; with Mus musculus [18] it was 0.23; in the assay with Mus musculus [19] it was 0.56. For the same compound, the Time in light in the assay with Mus musculus [13] is recorded as 211.1%; in the assay on Mus musculus [14], 144.9%; with Mus musculus [17], 95.5%.

`CN(C)/C=N/C(=O)c1cnn2c1n[n+]([O-])c1ccc(Cl)cc12`: the inhibition in assay [7] amounted to 48.9%.

For `[O-][n+]1nc2c(-n3cccc3)cnn2c2cc(Cl)ccc21`, in assay [8], the GR is 1.24. In assay [9], this compound came in with a Ki of 61.5 nM. This compound gave an inhibition in assay [7] of 87.5%.

Turning to `CCOC(=O)c1ncn2c1CN(C)C(=O)c1cc(F)ccc1-2.[O-][n+]1nc2c(-c3ccsc3)cnn2c2cc(Cl)ccc21`, the No. of falls with Mus musculus [20] was found to be 0.64. Moreover, the Attacks with Mus musculus [21] stood at 36.4%.

For the compound `[O-][n+]1nc2c(-c3cnoc3)cnn2c2cc(Cl)ccc21`, in assay [7], the inhibition came out at 66%.

For the compound `CN1C(=O)CN=C(c2ccccc2)c2cc(Cl)ccc21`, the GR in assay [8] was 1.5.
